According to PMC10432884 (Clinical and Translational Science, 2023):
“Also recorded” adds a separate entry of the source. Read-outs that look alike come from different tables or passages of the source.

Columns and labels:
[1] = dogs, preclinical experiments, cited from earlier work
healthy subjects = experiment: First-in-human trial, food-interaction; assay type: in vivo
How it was run: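 Safety covered all dosed subjects in the SAD, MAD and FI phases: AEs (MedDRA 21.1), concomitant medication, vital signs, ECGs, physical exams and safety labs. BP was taken after 5 min supine, then ≥1 min sitting and 1–3 min standing. Orthostasis was defined as an SBP fall ≥20 mmHg or DBP fall ≥10 mmHg within 3 min standing. TEAEs were summarized by treatment, organ class, severity and drug-relatedness.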

rodents = conditions: in vivo; cited from earlier work
[2] = MAD phase pharmacokinetics; assay type: in vivo, human; conditions: for PTR, GeoMean / PTR, Median: peak-to-trough ratio; for R max, GeoMean / R max, Median: accumulation ratio from C max; for R through, GeoMean / R through, Median: accumulation ratio from C trough; for t 1/2_eff, Median / t 1/2_eff, GeoMean: effective half-life based on accumulation; for AUC: both, human, plasma, oral, 2 mg, AUC τ
How it was run: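 MAD phase, 2–15 mg q.d. oral for 14 days. Plasma was sampled predose daily and 15 min–48 h on days 1 and 14. Urine was pooled over 24 h on days 1 and 14. One CSF sample was taken 3 h postdose on day 7 (10 mg cohort). All matrices were assayed by validated LC-MS/MS. Derived: Cmax, Tmax, t1/2, AUCτ, Ctrough, peak-to-trough ratio, accumulation ratios, and CSF/plasma ratio corrected for protein binding. Results reported as geometric means (95% CI) and medians.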

[3] = FI sequence 10 mg Fasted‐Fed (n = 7)
[4] = FI sequence 10 mg Fed‐Fasted (n = 7)

## Fc1ccccc1Cc1nc(-c2nc(C(F)(F)F)n[nH]2)cn2ccnc12 [zagociguat, 8‐(2‐fluorobenzyl)‐6‐(3‐(trifluoromethyl)‐1H‐1,2,4‐triazol‐5‐yl)imidazo[1,2‐a]pyrazine]
[1]; 1 h after oral 1 mg/kg
  CSF/free plasma ratio: 0.45
[1]; 2 h after oral 1 mg/kg
  CSF/free plasma ratio: 0.32
[1]; 4 h after oral 1 mg/kg
  CSF/free plasma ratio: 0.3
[1]; 8 h after oral 1 mg/kg
  CSF/free plasma ratio: 0.28
Healthy subjects; FI phase
  Orthostatic hypotension events: No orthostatic hypotension events
Healthy subjects; FI phase, 10 mg, fed and fasted
  Subjects with dizziness TEAEs: Three
Healthy subjects; [3]
  Subjects discontinued from study drug due to ≥1 TEAE: 0 n
  Subjects with ≥1 SAE: 0 n
  Subjects with ≥1 study drug related TEAE: 2 n
  TEAEs: 7 n
Healthy subjects; [4]
  Subjects discontinued from study drug due to ≥1 TEAE: 0 n
  Subjects with ≥1 SAE: 0 n
  Subjects with ≥1 study drug related TEAE: 1 n
  TEAEs: 7 n
rodents
  qEEG gamma band power: increased gamma band power
[2]; CSF sampling during the MAD phase
  CNS penetration: confirmed by cerebrospinal fluid sampling; also recorded: confirmed by CSF sampling
[2]; MAD
  Dose level from which detectable in urine: 2 mg
[2]; MAD 2 mg q.d., day 1
  C trough, GeoMean: 161.13 ng/mL
  C trough, Median: 157.0 ng/mL
  PTR, GeoMean: 1.62
  PTR, Median: 1.64
[2]; MAD 2 mg q.d., day 14
  PTR, GeoMean: 1.41
  PTR, Median: 1.40
[2]; MAD 2 mg q.d.
  R max, GeoMean: 3.38
  R max, Median: 3.32
  R through, GeoMean: 3.87
  R through, Median: 4.06
  t 1/2_eff, Median: 54.46 h
[2]; MAD 5 mg q.d., day 1
  PTR, GeoMean: 1.55
  PTR, Median: 1.50
[2]; MAD 5 mg q.d., day 14
  PTR, GeoMean: 1.35
  PTR, Median: 1.34
[2]; MAD 5 mg q.d.
  R max, GeoMean: 3.45
  R max, Median: 3.56
  R through, GeoMean: 3.98
  R through, Median: 3.79
  t 1/2_eff, GeoMean: 54.60 h
  t 1/2_eff, Median: 56.63 h
[2]; MAD 10 mg q.d., day 1
  PTR, Median: 1.36
[2]; MAD 10 mg q.d., day 14
  PTR, GeoMean: 1.37
  PTR, Median: 1.37
[2]; MAD 10 mg q.d.
  R max, GeoMean: 3.60
  R max, Median: 3.68
  R through, GeoMean: 3.79
  R through, Median: 3.56
  t 1/2_eff, GeoMean: 54.29 h
  t 1/2_eff, Median: 54.53 h
[2]; MAD 15 mg q.d., day 1
  C trough, GeoMean: 1173.20 ng/mL
  C trough, Median: 1165 ng/mL
  PTR, GeoMean: 1.38
  PTR, Median: 1.37
[2]; MAD 15 mg q.d., day 11
  C trough, GeoMean: 4149.25 ng/mL
  C trough, Median: 4140 ng/mL
[2]; MAD 15 mg q.d., day 12
  C trough, GeoMean: 4246.79 ng/mL
  C trough, Median: 4140 ng/mL
[2]; MAD 15 mg q.d., day 13
  C trough, GeoMean: 4157.21 ng/mL
  C trough, Median: 4160 ng/mL
[2]; MAD 15 mg q.d., day 14
  C trough, GeoMean: 4377.90 ng/mL
  C trough, Median: 4275 ng/mL
  PTR, GeoMean: 1.35
  PTR, Median: 1.33
[2]; MAD 15 mg q.d.
  R max, GeoMean: 3.61
  R max, Median: 3.54
  R through, GeoMean: 3.73
  R through, Median: 3.81
  t 1/2_eff, GeoMean: 52.80 h
  t 1/2_eff, Median: 51.81 h
[2]; MAD day 1 and day 14 (Table S6)
  Dose linearity analysis using AUC τ and C max: indicated dose proportionality
[2]; MAD, all doses administered, Helmert contrasts of trough concentrations
  Day on which steady-state was attained: 11 days
[2]; GeoMean, MAD 2 mg q.d., day 1
  AUC: 4500 ng·h/mL
[2]; GeoMean, MAD 2 mg q.d., day 14
  AUC: 16900 ng·h/mL
[2]; Median, MAD 2 mg q.d., day 1
  AUC: 4520 ng·h/mL
